Test results from ChEMBL document CHEMBL1122803, “Folate antagonists. 22. Antimalarial and antibacterial effects of 2,4-diamino-6-quinazolinesulfonamides” (1984).
In brackets after ≈: the same amount, converted by molar mass.

Columns and labels:
[1] = test system: Plasmodium berghei; experiment: Antimalarial activity as survivor numbers at day 60 for drug-sensitive Plasmodium berghei infected mice (Mus musculus) at 640 mg/kg subcutaneous dose over 72 hr; assay type: functional
In short: (§1)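 Mice infected with drug-sensitive P. berghei got one subcutaneous dose in sesame or peanut oil 72 h postinfection. Read-out is the number of mice alive at 60 days postinfection, termed "cured", without subinoculation to confirm parasitological cure. Groups of five per dose, or 10 where indicated.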

[2] = test system: Plasmodium berghei; experiment: Antimalarial activity as change in MST against drug-sensitive Plasmodium berghei infected mice (Mus musculus) at 160 mg/kg subcutaneous dose after 72h; assay type: functional
[3] = test system: Plasmodium berghei; experiment: Antimalarial activity as change in MST for drug-sensitive Plasmodium berghei infected mice (Mus musculus) at 80mg/kg subcutaneous dose over 72h; assay type: functional
[4] = test system: Mycobacterium tuberculosis; experiment: In vitro antibacterial activity against Mycobacterium tuberculosis H37Rv.; assay type: functional
In short: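 Mycobacterium tuberculosis tested in vitro by gradient-plate test; minimum inhibitory concentration reported.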

[5] = test system: Escherichia coli; experiment: Tested in vitro against Escherichia coli Vogel. by gradient-plate test; assay type: functional
In short: (§2)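 Antibacterial testing in vitro by gradient-plate test. Read-out was the minimum inhibitory concentration, with values exceeding 25 reported as >25.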

[6] = test system: Shigella sonnei; experiment: In vitro antibacterial activity against Shigella sonnei C-10.; assay type: functional; in short: as §2
[7] = test system: Enterococcus faecalis; experiment: In vitro antibacterial activity against Streptococcus faecalis MGH-2.; assay type: functional; in short: as §2
[8] = test system: Staphylococcus aureus; experiment: In vitro antibacterial activity against […] S 18713.; assay type: functional; in short: as §2
[9] = test system: Pseudomonas aeruginosa; experiment: Compound was tested in vitro against Pseudomonas aeruginosa 28. by gradient-plate test.; assay type: functional; in short: as §2
[10] = test system: Staphylococcus aureus; experiment: In vitro antibacterial activity against […] U.C-76.; assay type: functional; in short: as §2
[11] = test system: Plasmodium berghei; experiment: Antimalarial activity as change in MST against drug-sensitive Plasmodium berghei infected mice (Mus musculus) at 20 mg/kg subcutaneous dose after 72h; assay type: functional
[12] = test system: Plasmodium berghei; experiment: In vivo antimalarial activity against drug-sensitive Plasmodium berghei in mice (Mus musculus) after 320 mg/kg subcutaneous dose for 72 hrs as survivors 60 days post infection
[13] = test system: Plasmodium berghei; experiment: Antimalarial activity as change in MST for drug-sensitive Plasmodium berghei infected mice (Mus musculus) at 40 mg/kg subcutaneous dose over 72hr; assay type: functional
[14] = test system: Escherichia coli; experiment: Compound was tested in vitro against Escherichia coli Vogel. by gradient-plate test.; assay type: functional; in short: as §2
[15] = test system: Pseudomonas aeruginosa; experiment: In vitro against Pseudomonas aeruginosa 28. by gradient-plate test; assay type: functional; in short: as §2
[16] = test system: Plasmodium berghei; experiment: Antimalarial activity as change in MST for drug-sensitive Plasmodium berghei infected mice (Mus musculus) at 640 mg/kg subcutaneous dose over 72 hr; assay type: functional
[17] = test system: Plasmodium berghei; experiment: Antimalarial activity as change in MST against drug-sensitive Plasmodium berghei infected mice (Mus musculus) at 320 mg/kg subcutaneous dose after 72 hr; assay type: functional
[18] = test system: Plasmodium berghei; experiment: Antimalarial activity as change in MST for drug-sensitive Plasmodium berghei infected mice (Mus musculus) at 40 mg/kg subcutaneous dose over 72 hr; assay type: functional
[19] = test system: Plasmodium berghei; experiment: Antimalarial activity as change in MST for drug-sensitive Plasmodium berghei infected mice (Mus musculus) at 80 mg/kg subcutaneous dose over 72 hr; assay type: functional
[20] = test system: Plasmodium berghei; experiment: Antimalarial activity as change in MST for drug-sensitive Plasmodium berghei infected mice (Mus musculus) after 72 hrs at 320 mg/kg subcutaneous dose; assay type: functional
[21] = test system: Plasmodium berghei; experiment: Antimalarial activity as toxic deaths 2-5 days post infection for drug-sensitive Plasmodium berghei infected mice (Mus musculus) at 640 mg/kg subcutaneous dose over 72 hr; assay type: functional
In short: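 P. berghei (drug-sensitive) infected mice dosed once subcutaneously 72 h postinfection, compound in sesame or peanut oil. Read-out is the count of deaths on days 2–5 after infection, attributed to drug toxicity. Five animals per dose level, or 10 where indicated.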

[22] = test system: Plasmodium berghei; experiment: Antimalarial activity as change in MST against drug-sensitive Plasmodium berghei infected mice (Mus musculus) at 160 mg/kg subcutaneous dose after 72 hr; assay type: functional
[23] = test system: Staphylococcus aureus; experiment: Compound was tested in vitro against […] U.C-76. by gradient-plate test.; assay type: functional; in short: as §2
[24] = test system: Staphylococcus aureus; experiment: Compound was tested in vitro against […] S 18713 by gradient-plate test.; assay type: functional; in short: as §2
[25] = test system: Plasmodium berghei; experiment: Antimalarial activity as survivor number at day 60 for drug-sensitive Plasmodium berghei infected mice (Mus musculus) at 640 mg/kg subcutaneous dose over 72 hr; assay type: functional; in short: as §1
[26] = test system: Enterococcus faecalis; experiment: Compound was tested in vitro against Streptococcus faecalis MGH-2. by gradient-plate test.; assay type: functional; in short: as §2

Row | SMILES | Delta MST [2] [days] | Delta MST [3] [days] | MIC [4] [mg/L] | MIC [5] [mg/L] | MIC [6] [mg/L] | MIC [7] [mg/L] | MIC [8] [mg/L] | MIC [10] [mg/L] | Delta MST [11] [days] | Delta MST [13] [days] | MIC [15] [mg/L] | Delta MST [16] [days] | Delta MST [17] [days] | other results
1 | Nc1nc(N)c2cc(S(=O)(=O)N3CCCC3)ccc2n1 | 8.7 | 6.9 | 10 (≈ 34.1 µM) | 10 (≈ 34.1 µM) | > 25 | < 0.25 | 2 (≈ 6.82 µM) | < 0.25 | 0.5 | 5 |  |  |  | survivors at day 60 [1]: 10; MIC [9]: > 25 mg/L; survivors at day 60 [12]: 5
2 | CCN(CC)CCN(C)S(=O)(=O)c1ccc2nc(N)nc(N)c2c1 | 0.3 |  | > 25 |  | > 25 | 20 (≈ 56.7 µM) | > 25 | > 25 |  | 0.1 | > 25 | 0.3 |  | MIC [14]: > 25 mg/L
3 | Nc1nc(N)c2cc(S(=O)(=O)Nc3ccc4ccccc4c3)ccc2n1 | 1.1 |  |  | > 25 | > 25 | 5 (≈ 13.7 µM) | > 25 | > 25 | 0.3 |  | > 25 | 5.3 | 1.5 | Delta MST [18]: 0.3 days; Delta MST [19]: 0.5 days
4 | CN(Cc1ccc(Cl)c(Cl)c1)S(=O)(=O)c1ccc2nc(N)nc(N)c2c1 | 0.5 | 0.5 | > 25 | > 25 | > 25 | > 25 | > 25 | > 25 | 0.3 |  | > 25 | 9.5 | 4.1 | Delta MST [18]: 0.3 days
5 | Nc1nc(N)c2cc(S(=O)(=O)N3CCSCC3)ccc2n1 | 8.3 | 3.5 | > 25 | 2 (≈ 6.15 µM) | 2 (≈ 6.15 µM) | < 0.25 | < 0.25 | < 0.25 | 1.7 | 2.5 | > 25 | 12.6 |  | Delta MST [20]: 9.6 days
6 | CCN(CC)S(=O)(=O)c1ccc2nc(N)nc(N)c2c1Cl |  | 4.3 | > 25 | > 25 | > 25 | < 0.25 | > 25 | 10 (≈ 30.3 µM) |  | 2.3 | > 25 |  | 18.9 | toxic deaths [21]: 5; Delta MST [22]: 14.9 days
7 | CN(c1ccccc1)S(=O)(=O)c1ccc2nc(N)nc(N)c2c1 | 8.3 | 3.1 | > 25 | > 25 | > 25 | > 25 | > 25 | > 25 | 0.5 |  | > 25 | 13.9 | 11.5 | Delta MST [18]: 0.5 days
8 | Nc1nc(N)c2cc(S(=O)(=O)N3CCC(N4CCCCC4)CC3)ccc2n1 | 0.7 | 0.5 | > 25 | > 25 | > 25 | > 25 | > 25 | > 25 |  | 0.3 | > 25 | 3.9 | 2.1 | 
9 | Nc1nc(N)c2cc(S(=O)(=O)N(CCO)CCO)ccc2n1 | 1.3 | 0.5 |  |  |  |  |  |  | 0.3 |  |  | 8.1 | 4.1 | Delta MST [18]: 0.3 days
10 | CCCN(CCC)S(=O)(=O)c1ccc2nc(N)nc(N)c2c1 |  |  |  |  |  |  |  |  |  | 0.3 |  | 1.3 |  | Delta MST [22]: 0.4 days
11 | CN1CCN(S(=O)(=O)c2ccc3nc(N)nc(N)c3c2)CC1 | 4.4 | 1.5 | > 25 | > 25 | > 25 | 2 (≈ 6.2 µM) |  |  | 0.3 | 1 |  | 11.8 |  | MIC [23]: 2 mg/L (≈ 6.2 µM); MIC [24]: > 25 mg/L; MIC [9]: > 25 mg/L; Delta MST [20]: 8.9 days
12 | Nc1nc(N)c2cc(S(=O)(=O)N3CCCCC3)ccc2n1 | 10.2 | 4.7 | 10 (≈ 32.5 µM) |  | 0.5 (≈ 1.63 µM) | < 0.25 | < 0.25 | < 0.25 | 1.1 |  | > 25 |  | 12.9 | survivors at day 60 [1]: 5; Delta MST [18]: 4.4 days; MIC [14]: < 0.25 mg/L
13 | CN(C)S(=O)(=O)c1ccc2nc(N)nc(N)c2c1Cl | 17 | 12.2 | > 25 |  | 5 (≈ 16.6 µM) | < 0.25 | > 25 | 15 (≈ 49.7 µM) | 7.5 | 10.3 | > 25 |  |  | MIC [14]: 5 mg/L (≈ 16.6 µM); survivors at day 60 [25]: 1; Delta MST [20]: 23.9 days
14 | Cc1c(S(=O)(=O)N(C)C)ccc2nc(N)nc(N)c12 |  |  | > 25 | < 0.25 | 1.5 (≈ 5.33 µM) | < 0.25 | 2.5 (≈ 8.89 µM) | 2 (≈ 7.11 µM) |  |  | > 25 |  |  | Delta MST [18]: 1.1 days; toxic deaths [21]: 5
15 | Nc1nc(N)c2cc(S(=O)(=O)N3CCCCC3Cc3ccccc3)ccc2n1 (stereo not drawn) | 0.3 |  | > 25 | > 25 | > 25 | < 0.25 | > 25 | 2 (≈ 5.03 µM) |  | 0.3 | > 25 | 0.5 |  | 
16 | CCOC(=O)N1CCN(S(=O)(=O)c2ccc3nc(N)nc(N)c3c2)CC1 | 4.1 | 0.5 | > 25 | > 25 | > 25 | 2 (≈ 5.26 µM) | > 25 | 2 (≈ 5.26 µM) | 0.1 | 0.2 | > 25 |  | 4.7 | survivors at day 60 [1]: 4
17 | CC(C)N(C)S(=O)(=O)c1ccc2nc(N)nc(N)c2c1 | 7.3 |  |  |  |  |  |  |  | 0.5 | 0.7 |  |  | 6.9 | Delta MST [19]: 4 days
18 | Nc1nc(N)c2cc(S(=O)(=O)Nc3cccc(Br)c3)ccc2n1 | 0.5 | 0.5 | > 25 | > 25 | > 25 | > 25 | > 25 | > 25 | 0.3 | 0.3 | > 25 | 4.1 | 1.7 | 
19 | Nc1nc(N)c2cc(S(=O)(=O)Nc3ccc(Cl)c(Cl)c3)ccc2n1 | 10.1 | 8.1 | > 25 | > 25 | > 25 |  | > 25 | 2.5 (≈ 6.51 µM) | 0.3 | 3.1 | > 25 |  | 9.9 | survivors at day 60 [1]: 5; MIC [26]: > 25 mg/L
20 | Nc1nc(N)c2cc(S(=O)(=O)Nc3ccc(Cl)cc3)ccc2n1 | 9.3 | 4.9 |  |  |  |  |  |  | 0.5 | 0.7 |  | 13.9 | 14.7 | 
21 | CN(c1cccc(Cl)c1)S(=O)(=O)c1ccc2nc(N)nc(N)c2c1 | 4.5 | 0.5 | > 25 | > 25 | > 25 | > 25 | > 25 | > 25 | 0.3 | 0.3 |  | 11.9 | 6.9 | MIC [9]: > 25 mg/L
